Results reported in ChEMBL document CHEMBL1135354, “Synthesis and activity of a novel class of tribasic macrocyclic antibiotics: the triamilides” (2002).
Values after ≈ are worked out from the molar mass of the structure shown.

How the values were obtained:
Format in all cases: functional
Escherichia coli = assay: In vitro minimum inhibitory concentration required to inhibit growth of Escherichia coli.; details: Escherichia coli
Procedure, shortened: (§1)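 Broth microdilution per NCCLS; E. coli 51A0150 (poultry lung) and P. multocida 59A0067 (turkey). Overnight BHI plate colonies suspended in saline to OD625 0.09 (0.5 McFarland), diluted 1:100 in BHI broth; final ~5×10^5 cfu/mL against 2-fold serial dilutions in BHI broth.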

Pasteurella multocida [1] = assay: Effective dose required to inhibit Pasteurella multocida infection model in mouse by subcutaneous administration; details: Pasteurella multocida, sc; read-out: ED50
Procedure, shortened: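 Mice infected intranasally with P. multocida (respiratory disease model); drug given subcutaneously 0.5 h post-infection at 5–80 mg/kg. ED50 derived from number of surviving mice 4 days after infection.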

Pasteurella multocida [2] = assay: Minimum inhibitory concentration required to inhibit growth of Pasteurella multocida in vitro by microdilution method.; details: Pasteurella multocida; read-out: MIC; procedure, shortened: as §1

| MIC (Escherichia coli) | MIC (Pasteurella multocida [2]) | SMILES | ED50 (Pasteurella multocida [1]) |
| --- | --- | --- | --- |
| 0.39 µg/mL (≈ 0.492 µM) | 0.05 µg/mL (≈ 0.0631 µM) | CC[C@H]1OC(=O)[C@H](C)[C@@H](O[C@H]2C[C@@](C)(OC)[C@](O)(CN(C)C)[C@H](C)O2)[C@H](C)[C@@H](O[C@@H]2O[C@H](C)C[C@H](N(C)C)[C@H]2O)[C@](C)(O)C[C@@H](C)CN[C@H](C)[C@@H](O)[C@]1(C)O | 5.9 mg/kg |
| 0.2 µg/mL (≈ 0.244 µM) | 0.05 µg/mL (≈ 0.0611 µM) | CC[C@H]1OC(=O)[C@H](C)[C@@H](O[C@H]2C[C@@](C)(OC)[C@](O)(CN3CCCC3)[C@H](C)O2)[C@H](C)[C@@H](O[C@@H]2O[C@H](C)C[C@H](N(C)C)[C@H]2O)[C@](C)(O)C[C@@H](C)CN[C@H](C)[C@@H](O)[C@]1(C)O | < 10 mg/kg |
| 0.39 µg/mL (≈ 0.469 µM) | 0.05 µg/mL (≈ 0.0601 µM) | CC[C@H]1OC(=O)[C@H](C)[C@@H](O[C@H]2C[C@@](C)(OC)[C@](O)(CN3CCCCC3)[C@H](C)O2)[C@H](C)[C@@H](O[C@@H]2O[C@H](C)C[C@H](N(C)C)[C@H]2O)[C@](C)(O)C[C@@H](C)CN[C@H](C)[C@@H](O)[C@]1(C)O | – |
| 25 µg/mL (≈ 30.3 µM) | 0.39 µg/mL (≈ 0.473 µM) | CC[C@H]1OC(=O)[C@H](C)[C@@H](O[C@H]2C[C@@](C)(OC)[C@](O)(CSCCO)[C@H](C)O2)[C@H](C)[C@@H](O[C@@H]2O[C@H](C)C[C@H](N(C)C)[C@H]2O)[C@](C)(O)C[C@@H](C)CN[C@H](C)[C@@H](O)[C@]1(C)O | > 40 mg/kg |
| 0.39 µg/mL (≈ 0.476 µM) | 0.05 µg/mL (≈ 0.061 µM) | CC[C@H]1OC(=O)[C@H](C)[C@@H](O[C@H]2C[C@@](C)(OC)[C@](O)(CNC(C)(C)C)[C@H](C)O2)[C@H](C)[C@@H](O[C@@H]2O[C@H](C)C[C@H](N(C)C)[C@H]2O)[C@](C)(O)C[C@@H](C)CN[C@H](C)[C@@H](O)[C@]1(C)O | 9.6 mg/kg |
| 0.78 µg/mL (≈ 0.951 µM) | 0.1 µg/mL (≈ 0.122 µM) | CCCCNC[C@]1(O)[C@H](C)O[C@@H](O[C@H]2[C@H](C)[C@@H](O[C@@H]3O[C@H](C)C[C@H](N(C)C)[C@H]3O)[C@](C)(O)C[C@@H](C)CN[C@H](C)[C@@H](O)[C@](C)(O)[C@@H](CC)OC(=O)[C@@H]2C)C[C@@]1(C)OC | 17 mg/kg |
| 0.78 µg/mL (≈ 0.97 µM) | 0.1 µg/mL (≈ 0.124 µM) | CC[C@H]1OC(=O)[C@H](C)[C@@H](O[C@H]2C[C@@](C)(OC)[C@](O)(CNC3CC3)[C@H](C)O2)[C@H](C)[C@@H](O[C@@H]2O[C@H](C)C[C@H](N(C)C)[C@H]2O)[C@](C)(O)C[C@@H](C)CN[C@H](C)[C@@H](O)[C@]1(C)O | 15 mg/kg |
| 6.25 µg/mL (≈ 8.18 µM) | 0.39 µg/mL (≈ 0.51 µM) | CC[C@H]1OC(=O)[C@H](C)[C@@H](O[C@H]2C[C@@](C)(OC)[C@](O)(CN)[C@H](C)O2)[C@H](C)[C@@H](O[C@@H]2O[C@H](C)C[C@H](N(C)C)[C@H]2O)[C@](C)(O)C[C@@H](C)CN[C@H](C)[C@@H](O)[C@]1(C)O | – |
| 0.39 µg/mL (≈ 0.492 µM) | < 0.1 µg/mL | CC[C@H]1OC(=O)[C@H](C)[C@@H](O[C@H]2C[C@@](C)(OC)[C@@](O)(CN(C)C)[C@H](C)O2)[C@H](C)[C@@H](O[C@@H]2O[C@H](C)C[C@H](N(C)C)[C@H]2O)[C@](C)(O)C[C@@H](C)CN[C@H](C)[C@@H](O)[C@]1(C)O | 9.9 mg/kg |
| 0.2 µg/mL (≈ 0.244 µM) | 50 µg/mL (≈ 61.1 µM) | CC[C@H]1OC(=O)[C@H](C)[C@@H](O[C@H]2C[C@@](C)(OC)[C@@](O)(CN3CCCC3)[C@H](C)O2)[C@H](C)[C@@H](O[C@@H]2O[C@H](C)C[C@H](N(C)C)[C@H]2O)[C@](C)(O)C[C@@H](C)CN[C@H](C)[C@@H](O)[C@]1(C)O | 7.3 mg/kg |
| 0.2 µg/mL (≈ 0.249 µM) | 0.05 µg/mL (≈ 0.0622 µM) | CC[C@H]1OC(=O)[C@H](C)[C@@H](O[C@H]2C[C@@](C)(OC)[C@@](O)(CNC3CC3)[C@H](C)O2)[C@H](C)[C@@H](O[C@@H]2O[C@H](C)C[C@H](N(C)C)[C@H]2O)[C@](C)(O)C[C@@H](C)CN[C@H](C)[C@@H](O)[C@]1(C)O | 20 mg/kg |
| 6.25 µg/mL (≈ 8.18 µM) | 0.39 µg/mL (≈ 0.51 µM) | CC[C@H]1OC(=O)[C@H](C)[C@@H](O[C@H]2C[C@@](C)(OC)[C@@](O)(CN)[C@H](C)O2)[C@H](C)[C@@H](O[C@@H]2O[C@H](C)C[C@H](N(C)C)[C@H]2O)[C@](C)(O)C[C@@H](C)CN[C@H](C)[C@@H](O)[C@]1(C)O | 30 mg/kg |
| 0.39 µg/mL (≈ 0.477 µM) | 0.1 µg/mL (≈ 0.122 µM) | CC[C@H]1OC(=O)[C@H](C)[C@@H](O[C@H]2C[C@@](C)(OC)[C@@](O)(CNCC3CC3)[C@H](C)O2)[C@H](C)[C@@H](O[C@@H]2O[C@H](C)C[C@H](N(C)C)[C@H]2O)[C@](C)(O)C[C@@H](C)CN[C@H](C)[C@@H](O)[C@]1(C)O | 5.7 mg/kg |
| 0.39 µg/mL (≈ 0.484 µM) | 0.1 µg/mL (≈ 0.124 µM) | CCCNC[C@@]1(O)[C@H](C)O[C@@H](O[C@H]2[C@H](C)[C@@H](O[C@@H]3O[C@H](C)C[C@H](N(C)C)[C@H]3O)[C@](C)(O)C[C@@H](C)CN[C@H](C)[C@@H](O)[C@](C)(O)[C@@H](CC)OC(=O)[C@@H]2C)C[C@@]1(C)OC | 12 mg/kg |
| 1.56 µg/mL (≈ 1.9 µM) | 0.1 µg/mL (≈ 0.122 µM) | CC[C@H]1OC(=O)[C@H](C)[C@@H](O[C@H]2C[C@@](C)(OC)[C@@](O)(CN(C)CCO)[C@H](C)O2)[C@H](C)[C@@H](O[C@@H]2O[C@H](C)C[C@H](N(C)C)[C@H]2O)[C@](C)(O)C[C@@H](C)CN[C@H](C)[C@@H](O)[C@]1(C)O | 12 mg/kg |
| 0.39 µg/mL (≈ 0.476 µM) | 0.1 µg/mL (≈ 0.122 µM) | CC[C@H]1OC(=O)[C@H](C)[C@@H](O[C@H]2C[C@@](C)(OC)[C@@](O)(CNC(C)(C)C)[C@H](C)O2)[C@H](C)[C@@H](O[C@@H]2O[C@H](C)C[C@H](N(C)C)[C@H]2O)[C@](C)(O)C[C@@H](C)CN[C@H](C)[C@@H](O)[C@]1(C)O | 14 mg/kg |
| 0.78 µg/mL (≈ 0.953 µM) | 0.1 µg/mL (≈ 0.122 µM) | CC[C@H]1OC(=O)[C@H](C)[C@@H](O[C@H]2C[C@@](C)(OC)[C@@](O)(CN(C)C3CC3)[C@H](C)O2)[C@H](C)[C@@H](O[C@@H]2O[C@H](C)C[C@H](N(C)C)[C@H]2O)[C@](C)(O)C[C@@H](C)CN[C@H](C)[C@@H](O)[C@]1(C)O | 17 mg/kg |
| 1.56 µg/mL (≈ 1.89 µM) | 0.2 µg/mL (≈ 0.242 µM) | CC[C@H]1OC(=O)[C@H](C)[C@@H](O[C@H]2C[C@@](C)(OC)[C@@](O)(CSCCO)[C@H](C)O2)[C@H](C)[C@@H](O[C@@H]2O[C@H](C)C[C@H](N(C)C)[C@H]2O)[C@](C)(O)C[C@@H](C)CN[C@H](C)[C@@H](O)[C@]1(C)O | 51 mg/kg |
| 0.78 µg/mL (≈ 0.92 µM) | 0.2 µg/mL (≈ 0.236 µM) | CCCCCCNC[C@@]1(O)[C@H](C)O[C@@H](OC2[C@@H](C)C(=O)O[C@H](CC)[C@@](C)(O)[C@H](O)[C@@H](C)NC[C@H](C)C[C@@](C)(O)[C@H](O[C@@H]3O[C@H](C)C[C@H](N(C)C)[C@H]3O)[C@H]2C)C[C@@]1(C)OC (stereo partly drawn) | > 80 mg/kg |
| 3.13 µg/mL (≈ 3.84 µM) | 0.2 µg/mL (≈ 0.245 µM) | CC[C@H]1OC(=O)[C@H](C)[C@@H](O[C@H]2C[C@@](C)(OC)[C@@](O)(Cn3ccnc3)[C@H](C)O2)[C@H](C)[C@@H](O[C@@H]2O[C@H](C)C[C@H](N(C)C)[C@H]2O)[C@](C)(O)C[C@@H](C)CN[C@H](C)[C@@H](O)[C@]1(C)O | 20 mg/kg |
| 0.78 µg/mL (≈ 0.949 µM) | < 0.1 µg/mL | CC[C@H]1OC(=O)[C@H](C)[C@@H](O[C@H]2C[C@@](C)(OC)[C@@](O)(CNCCOC)[C@H](C)O2)[C@H](C)[C@@H](O[C@@H]2O[C@H](C)C[C@H](N(C)C)[C@H]2O)[C@](C)(O)C[C@@H](C)CN[C@H](C)[C@@H](O)[C@]1(C)O | 9.5 mg/kg |
| > 50 µg/mL | 3.13 µg/mL (≈ 3.67 µM) | CC[C@H]1OC(=O)[C@H](C)[C@@H](O[C@H]2C[C@@](C)(OC)[C@@](O)(CN(CCO)CCO)[C@H](C)O2)[C@H](C)[C@@H](O[C@@H]2O[C@H](C)C[C@H](N(C)C)[C@H]2O)[C@](C)(O)C[C@@H](C)CN[C@H](C)[C@@H](O)[C@]1(C)O | – |
